Measurements as given in ChEMBL document CHEMBL4033643, “Synthesis and in vitro antitumour activity of crassalactone D, its stereoisomers and novel cinnamic ester derivatives” (Eur J Med Chem, 2017).
Calls of active or inactive are those of the source. The calls are words filed in the database; no cut-off is given here.

Assays:
MRC5 = test: Cytotoxicity against human MRC5 cells assessed as reduction in cell viability after 72 hrs by MTT assay; type: cell-based; conditions: MRC5, 72 h
HeLa = test: Cytotoxicity against human HeLa cells assessed as reduction in cell viability after 72 hrs by MTT assay; type: functional, cell-based
MDA-MB-231 = test: Cytotoxicity against human MDA-MB-231 cells assessed as reduction in cell viability after 72 hrs by MTT assay; type: functional, cell-based; conditions: MDA-MB-231, 72 h
MCF7 = test: Cytotoxicity against human MCF7 cells assessed as reduction in cell viability after 72 hrs by MTT assay; type: functional, cell-based; conditions: MCF7, 72 h
Raji = test: Cytotoxicity against human Raji cells assessed as reduction in cell viability after 72 hrs by MTT assay; type: functional, cell-based
Jurkat = test: Cytotoxicity against human Jurkat cells assessed as reduction in cell viability after 72 hrs by MTT assay; type: functional, cell-based
HL-60 = test: Cytotoxicity against human HL60 cells assessed as reduction in cell viability after 72 hrs by MTT assay; type: functional, cell-based; conditions: HL-60, 72 h
K562 [1] = test: Cytotoxicity against human K562 cells assessed as reduction in cell viability after 72 hrs by MTT assay; type: functional, cell-based; conditions: K562, 72 h
A549 = test: Cytotoxicity against human A549 cells assessed as reduction in cell viability after 72 hrs by MTT assay; type: functional, cell-based; conditions: A549, 72 h
K562 [2] = test: Cell cycle arrest in human K562 cells assessed as accumulation at sub G1 phase at IC50 after 72 hrs by propidium iodide staining based flow cytometry (reference value: 1.48%); type: functional
K562 [3] = test: Cell cycle arrest in human K562 cells assessed as accumulation at G0/G1 phase at IC50 after 72 hrs by propidium iodide staining based flow cytometry (reference value: 38.48%); type: functional
K562 [4] = test: Cell cycle arrest in human K562 cells assessed as accumulation at S phase at IC50 after 72 hrs by propidium iodide staining based flow cytometry (reference value: 41.03%); type: functional
K562 [5] = test: Cell cycle arrest in human K562 cells assessed as accumulation at G2/M phase at IC50 after 72 hrs by propidium iodide staining based flow cytometry (reference value: 19.01%); type: functional
K562 [6] = test: Induction of apoptosis in human K562 cells assessed as specific apoptosis by Annexin V-FITC/propidium iodide staining based flow cytometry; type: functional; set-up: concentration or dose not given beside the values
K562 [7] = test: Induction of apoptosis in human K562 cells assessed as specific necrosis by Annexin V-FITC/propidium iodide staining based flow cytometry; type: functional; set-up: concentration or dose not given beside the values
K562 [8] = test: Induction of apoptosis in human K562 cells assessed as decrease in Bcl-2 expression level by Western blot analysis; type: functional, cell-based
Outline: (§1)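 Western blot of treated K562 cells for Bcl-2, Bax, activated caspase 3 and cleaved PARP (85 kDa fragment). Blots developed by ECL, with band expression quantified by densitometry against an untreated control sample.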

K562 [9] = test: Induction of apoptosis in human K562 cells assessed as increase in Bax expression level by Western blot analysis; type: functional, cell-based; outline: as §1
K562 [10] = test: Cell cycle arrest in human K562 cells assessed as total cell levels at G0/G1 phase at IC50 after 72 hrs by propidium iodide staining based flow cytometry (reference value: 39.97%); type: functional
K562 [11] = test: Cell cycle arrest in human K562 cells assessed as total cell levels at S phase at IC50 after 72 hrs by propidium iodide staining based flow cytometry (reference value: 36.49%); type: functional
K562 [12] = test: Cell cycle arrest in human K562 cells assessed as total cell levels at G2/M phase at IC50 after 72 hrs by propidium iodide staining based flow cytometry (reference value: 14.31%); type: functional
K562 [13] = test: Cell cycle arrest in human K562 cells assessed as total cell levels at M4 phase at IC50 after 72 hrs by propidium iodide staining based flow cytometry (reference value: 0.50%); type: functional
K562 [14] = test: Induction of apoptosis in human K562 cells assessed as gated necrotic cells by Annexin V-FITC/propidium iodide staining based flow cytometry (reference value: 0.24%); type: functional
K562 [15] = test: Induction of apoptosis in human K562 cells assessed as gated late apoptotic cells by Annexin V-FITC/propidium iodide staining based flow cytometry (reference value: 0.88%); type: functional
K562 [16] = test: Induction of apoptosis in human K562 cells assessed as gated viable cells by Annexin V-FITC/propidium iodide staining based flow cytometry (reference value: 95.78%); type: functional
K562 [17] = test: Induction of apoptosis in human K562 cells assessed as gated early apoptotic cells by Annexin V-FITC/propidium iodide staining based flow cytometry (reference value: 3.18%); type: functional
K562 [18] = test: Induction of apoptosis in human K562 cells assessed as total necrotic cells by Annexin V-FITC/propidium iodide staining based flow cytometry (reference value: 0.23%); type: functional
K562 [19] = test: Induction of apoptosis in human K562 cells assessed as total late apoptotic cells by Annexin V-FITC/propidium iodide staining based flow cytometry (reference value: 0.77%); type: functional
K562 [20] = test: Induction of apoptosis in human K562 cells assessed as total viable cells by Annexin V-FITC/propidium iodide staining based flow cytometry (reference value: 92.45%); type: functional
K562 [21] = test: Induction of apoptosis in human K562 cells assessed as total early apoptotic cells by Annexin V-FITC/propidium iodide staining based flow cytometry (reference value: 3.07%); type: functional

| SMILES | IC50 (MRC5) [µM] | IC50 (HeLa) [µM] | IC50 (MDA-MB-231) [µM] | IC50 (MCF7) [µM] | IC50 (Raji) [µM] | IC50 (Jurkat) [µM] | IC50 (HL-60) [µM] | IC50 (K562 [1]) [µM] | IC50 (A549) [µM] | Activity (K562 [2]) [%] | Activity (K562 [3]) [%] | Activity (K562 [4]) [%] | Activity (K562 [5]) [%] | Activity (K562 [6]) [%] | Activity (K562 [7]) [%] | Activity (K562 [8]) | Activity (K562 [9]) | Activity (K562 [10]) [%] | Activity (K562 [11]) [%] | Activity (K562 [12]) [%] | further results |
| --- | --- | --- | --- | --- | --- | --- | --- | --- | --- | --- | --- | --- | --- | --- | --- | --- | --- | --- | --- | --- | --- |
| O=C1C=C[C@@]2(C[C@H](OC(=O)/C=C/c3ccc(F)cc3)[C@@H](c3ccccc3)O2)O1 | > 100 | 2.21 | > 100 | 21.5 | 55.4 | 22.2 | 4.48 | 1.05 | 25.5 | 2.61 | 41.18 | 33.71 | 22.5 | 4.02 | 3.58 | Active | Active | 36.51 | 30.81 | 19.95 | Activity (K562 [13]): 2.31%; Activity (K562 [14]): 0.54%; Activity (K562 [15]): 1.38%; Activity (K562 [16]): 91.63%; Activity (K562 [17]): 6.46%; Activity (K562 [18]): 0.52%; Activity (K562 [19]): 1.33%; Activity (K562 [20]): 88.51%; Activity (K562 [21]): 6.24% |
| O=C1C=C[C@]2(C[C@H](OC(=O)/C=C/c3ccc(F)cc3)[C@H](c3ccccc3)O2)O1 | > 100 | 12 | 1.02 | 15.6 | 17.3 | 15.4 | 12 | 9.05 | 1.21 | 14.87 | 23.2 | 37.11 | 24.82 | 85.69 | 3.78 | Active | Active | 19.29 | 31.52 | 29.05 | Activity (K562 [13]): 4.05%; Activity (K562 [14]): 0.36%; Activity (K562 [15]): 2.62%; Activity (K562 [16]): 13.78%; Activity (K562 [17]): 83.24%; Activity (K562 [18]): 0.23%; Activity (K562 [19]): 1.7%; Activity (K562 [20]): 2.45%; Activity (K562 [21]): 60.46% |
| COc1ccc(/C=C/C(=O)O[C@H]2C[C@]3(C=CC(=O)O3)O[C@H]2c2ccccc2)cc1 | > 100 | 12.8 | 2.64 | 11.2 | 8.69 | 14.2 | 8.67 | 12.8 | 1.58 | 3.41 | 41.6 | 27.14 | 27.85 | 2.28 | 3.76 | inactive | Active | 37.38 | 24.97 | 25.02 | Activity (K562 [13]): 3.06%; Activity (K562 [14]): 0.37%; Activity (K562 [15]): 0.78%; Activity (K562 [16]): 93.46%; Activity (K562 [17]): 5.39%; Activity (K562 [18]): 0.36%; Activity (K562 [19]): 0.76%; Activity (K562 [20]): 91.39%; Activity (K562 [21]): 5.27% |
| O=C1C=C[C@]2(C[C@H](OC(=O)/C=C/c3ccc([N+](=O)[O-])cc3)[C@H](c3ccccc3)O2)O1 | > 100 | 11.5 | 4.48 | 7.55 | 11.8 | 10.2 | 4.32 | 14.3 | 3.12 | 20.43 | 30.42 | 29.17 | 19.98 | 81.97 | 0.64 | Active | Active | 27.84 | 27.16 | 18.29 | Activity (K562 [13]): 18.7%; Activity (K562 [14]): 3.37%; Activity (K562 [15]): 3.87%; Activity (K562 [16]): 13.94%; Activity (K562 [17]): 78.82%; Activity (K562 [18]): 0.68%; Activity (K562 [19]): 0.78%; Activity (K562 [20]): 2.81%; Activity (K562 [21]): 15.89% |
